STAT3 inh: inhibitors of IL-6 induced STAT3 signaling | U3A cells, IL-6 STAT3-luciferase reporter, luminescence; host cell line lacks STAT1 | inhibition, % at 5.5 µM | hit rate 0.89% among 190,000 | AID 862;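 active = inhibition above the mean inhibition across all screened compounds plus 3 SD, cut at about 44% in these data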;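 note: 0% = DMSO only wells and 100% = 100 µM nifuroxazide control wells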
NF-kB neuron act: raises NF-kB expression in human neuronal cells. NF-kB reporter expression; stronger effect = higher value. fold change at 12.5 µM. hit rate 1.6% among 190,000; in the data active = fold change above about 3.3
STAT3 act: STAT3 signaling activation; hit rate 0.91% among 190,000; U3A cells, IL-6 STAT3-luciferase reporter, luminescence; 100% = signal with IL-6 EC80 alone; activation (% of control), % at 5.6 µM;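 active = activation above the screen-wide mean of compound activation plus 3 SD, cut at about 130% in these data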;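 note: 0% = background luminescence of wells with medium and substrate only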
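Detection: reporter luminescence signal / Assay system: STAT1-lacking human U3A cells, STAT3 luciferase reporter / Incubation: compound pre-incubation 1 h before IL-6, then 6 h stimulation at 37 °C / Control set: IL-6-only high control / Read-out: % activation relative to IL-6 control / Probe or stimulus: Interleukin-6, 33 ng/mL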
APP 5'UTR act: APP 5'UTR luciferase reporter activation; SH-SY5Y APP 5'UTR luciferase reporter, luminescence; zero percent = DMSO vehicle wells; activation, % at 2 µM; hit rate 1% among 190,000;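 active = activation above a set limit, based on mean plus 3 SD of controls, cut at about 140% in these data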
STAT1 blocker: reduces IFN-gamma driven STAT1 reporter signal | AID 920 | NIH 3T3 STAT1-luciferase reporter, luminescence | hit rate 0.35% among 200,000 | inhibition, % at 5.5 µM;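 active = inhibition above a set limit, the mean inhibition across all tested compounds plus 3 SD, cut at about 34% in these data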;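 note: 0% = IFN-gamma with DMSO and 100% = IFN-gamma with 300 µM nifuroxazide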
STAT1 activator: increases IFN-gamma driven STAT1 reporter signal; NIH 3T3 STAT1-luciferase reporter, luminescence; 100% = IFN-gamma alone, no compound; activation (% of control), % at 5.5 µM; hit rate 2.6% among 200,000; AID 932;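 active = activation above the screen-wide mean activation plus 3 SD, cut at about 130% in these data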;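 note: raw ratio to IFN-gamma control signal so 100% means no change and 0% no light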
Numbers without * were called inactive; x = no result given; ! = not confirmed by another sample. Only some compounds are listed: those with a hit (about 5.1% of all), similar ones and a draw of the others.

SMILES	STAT3 inh	NF-kB neuron act	STAT3 act	APP 5'UTR act	STAT1 blocker	STAT1 activator
COc1ccc(OC)c(/C=N/NC(=O)c2ccc(N(C)S(=O)(=O)c3ccccc3)cc2)c1	11	1.1	95	-7	-1	103
Cc1ccccc1-c1noc(-c2ccc(Cl)cc2)n1	-28	3.4*	125	48	-13	112
Cn1cc(CN2CCc3c([nH]c4ccccc34)C2C(C)(C)C)cn1 (centres undefined)	-32	x	133	0	-1	99
Cn1c(=O)c2c(nc(SCC(=O)NCC3CCCO3)n2C)n(C)c1=O (centres undefined)	8	1.1	98	3	3	97
O=C(O)c1ccccc1Nc1ccc([N+](=O)[O-])cc1	-15	2.3	110	3	-44	139*
O=C(COC(=O)CCCc1nc2ccccc2s1)Nc1ncc(Cl)cc1Cl	1	0.98	99	0	3	97
c1ccc(-c2nc3cc4ccccc4cc3[nH]2)nc1	86*	2.8	28	157*	44*	60
Cc1cccc(OCCN2CSC(=S)N(C)C2)c1	5	1.7	99	12	3	97
CCOc1ccc(OCCSc2nc3ccccc3c(=O)[nH]2)cc1	5	0.97	101	-11	0	100
C/C(=C\C(=O)c1sccc1Cl)N(C)C	1	0.96	103	13	-3	100
O=C(Cc1ccccc1)Nc1nc(-c2cccs2)cs1	10	1.2	94	14	-3	103
COC(=O)c1ccc(N=NNc2ccccc2)cc1	-2	2.5	100	63	-52	146*
Cc1ccc(-c2noc(CSc3nc(N)cc(N)n3)n2)cc1	3	3.4*	100	104	-31	128
Cc1ccc(NC(=O)c2cncc(Br)c2)cc1S(=O)(=O)N(C)C	-23	1.9	117	71	-40	136*
Cc1nnc2c3ccccc3c(-c3cccs3)nn12	26	1.2	83	-28	6	93
C=CCOc1ccc(/C=N/Nc2ccccn2)cc1OC	22	2.5	88	91	-44	138*
CC(=O)Nc1cccc(NC(=O)c2oc3ccccc3c2C)c1	2	2.3	104	68	-44	142*
Nc1nc(CCl)nc(Nc2ccccc2)n1	9	0.16	95	15	-8	106
CCNc1cc(S(=O)(=O)C(F)(F)F)ccc1N	6	1.3	98	10	13	89
Cc1ccc(-n2c(C)nc3c(cnn3-c3ccccc3Cl)c2=O)cc1C	15	0.58	92	2	11	90
C=CCN1N=C(/C=C/c2ccc(C)cc2)CCC1=O	4	2.1	102	44	-39	137*
Fc1ccc(-n2nnc(-c3cccnc3)n2)cc1	x	2.1	x	24	-51	149*
O=C(CSC1=Nc2ccccc2C2=NC(Cc3c[nH]c4ccccc34)C(=O)N12)NC1CCCCC1 (centres undefined)	-26	0.55	118	4	-2	102
Cc1ccc2cc(CCNC(=O)c3cccs3)c(=O)[nH]c2c1	0	2.2	100	127	-43	139*
COc1ccc2nc(NC(=O)c3cc(C)oc3C)sc2c1	23	2.5	83	145*	-42	139*
SMILES	STAT3 inh	NF-kB neuron act	STAT3 act	APP 5'UTR act	STAT1 blocker	STAT1 activator
O=C(/C=C\Nc1ccccn1)c1ccccc1	85*	3.5*	33	157*	45*	59
Cc1cnc(NC(=O)c2cc3c(s2)CCCC3)s1	74*	4.1*	38	173*	42*	62
NC(=O)C(c1ccccc1)C1CCCC1 (centres undefined)	3	0.9	100	-3	0	100
CN(c1ccc([N+](=O)[O-])cc1C(=O)Nc1ccccc1)C1CCCCC1	4	1.1	101	8	1	99
Cc1ccc(-n2c(N)c(S(=O)(=O)c3ccccc3)c3nc4ccccc4nc32)cc1	10	1	99	14	6	93
CCOC(=O)COn1c(=O)c(-c2cc3ccccc3o2)[n+]([O-])c2ccccc21	-63	2.9	151*	100	-47	142*
CCN(CC)CCn1c(NCc2nc3ccccc3n2Cc2ccccc2)nc2ccccc21	-8	0.74	112	9	3	97
COc1cc(/C=N/Nc2ccccn2)cc(OC)c1O	17	1.9	89	-15	-6	107
Cc1cc(C(=O)COC(=O)c2cc(O)c3ccccc3c2O)c(C)n1CC1CCCO1 (centres undefined)	-44	1	146*	-8	5	94
CSc1nc2ccc(NC(=O)c3cc4ccccc4o3)cc2s1	23	4.9*	78	140*	-43	139*
CC(=O)c1sc(NC(=O)C2(F)C(F)(F)C(F)(F)C(F)(F)C(F)(F)C2(F)F)nc1C	58*	0.55	55	-12	37*	66
CCOC(=O)C(=CNc1cc(C)ccn1)C(=O)OCC	2	1.1	99	2	7	94
O=C(c1cc2nc(-c3ccc(F)cc3)cc(C(F)(F)F)n2n1)N1CCCCC1c1cccnc1 (centres undefined)	57*	0.7	55	-7	35*	68
c1ccc2c(c1)oc1c(NCC3CCCO3)ncnc12 (centres undefined)	-7	1.2	110	25	-14	112
N#C/C(C(=O)Oc1ccccc1)=C1\C=CC=CN1	9	1.9	95	57	-46	142*
O=c1c2cnn(-c3ccccc3)c2ncn1Cc1cccc(Cl)c1	5	1.1	96	28	7	94
O=C(O/N=C\c1ccc(N2CCOCC2)c([N+](=O)[O-])c1)c1ccccc1Cl	8	0.92	100	8	-3	102
Cc1ccc(S(=O)(=O)N(CC(=O)N=Nc2c(O)[nH]c3ccccc23)c2cccc(C)c2)cc1	2	0.72	102	-14	-4	104
O=[N+]([O-])c1ccc(-c2cn(-c3ccccc3)c(=S)[nH]2)cc1	-7	1.1	106	40	-34	131*
COC(=O)c1ccc(CSCC(=O)Nc2ccccc2)cc1	13	1.1	93	31	14	86
C/C(=N\NC(=O)c1ccccc1NC(=O)c1ccc(Cl)cc1)c1ccncc1	106*	3.2	8	62	96*	11
CC(=O)c1sc2nc(C)cc(C)c2c1N	20	1.2	89	-10	-3	100
O=C(COc1ccc(Br)cc1Cl)c1ccc[nH]1	4	3	106	58	-42	137*
Cc1[nH]c2ccccc2c1C(=O)CSC(=S)N(C)C	4	1.6	99	27	-33	130*
CC(=O)/C=C(/C)NC(Cc1c[nH]c2ccccc12)C(=O)O (centres undefined)	-31	1.2	133*!	1	10	91
Clc1ccc(-c2nc3ccncc3[nH]2)cc1	-1	1.3	100	16	-45	141*

From PubChem BioAssay
